Results from ChEMBL document CHEMBL1151805, “Effect of guggulsterone and cembranoids of Commiphora mukul on pancreatic phospholipase A(2): role in hypocholesterolemia” (J Nat Prod, 2009).
Activity calls are given as the source filed them. No cut-off for these calls is given here.

Key:
Phospholipase A2 [1] = target: T1, Phospholipase A2 (Homo sapiens, UniProt P04054); assay: Apparent inhibition of human pancreatic recombinant 1B PLA2 expressed in Escherichia coli assessed as hydrolysis rate of 1,2-dimyristoyl-sn-3-glycerophosphocholine vesicles in presence of cholate
Target sequence in this assay (P04054 23-148 limits assumed): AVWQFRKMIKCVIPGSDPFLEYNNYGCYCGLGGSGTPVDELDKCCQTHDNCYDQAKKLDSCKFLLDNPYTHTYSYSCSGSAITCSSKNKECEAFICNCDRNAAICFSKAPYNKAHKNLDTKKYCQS

Phospholipase A2 [2] = target: T1, Phospholipase A2; assay: Increase in human pancreatic recombinant 1B PLA2 activity expressed in Escherichia coli assessed as hydrolysis rate of 1,2-dimyristoyl-sn-3-glycerophosphocholine vesicles in absence of cholate
Method in brief: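 pH-stat titration of hydrolysis of sonicated 1 mM DMPC vesicles, started with 2 to 10 pM hPLA2, titrated with 1 mM 2-aminopropanediol base. Buffer was 5 mM CaCl2, 1 mM NaCl, 0.1 mM EDTA, pH 8.0, 24 ± 0.1 °C, under nitrogen. Test compound was present at 0.03 or 0.007 MF.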
Target sequence in this assay (P04054 23-148 limits assumed): as above

Phospholipase A2 [3] = target: T1, Phospholipase A2; assay: Reduction in human pancreatic recombinant 1B PLA2 activity expressed in Escherichia coli assessed as hydrolysis of cholate-activated 1,2-dimyristoyl-sn-3-glycerophosphocholine vesicles
Target sequence in this assay (P04054 23-148 limits assumed): as above

Phospholipase A2 [4] = target: T1, Phospholipase A2; assay: Binding affinity to human pancreatic recombinant 1B PLA2 expressed in Escherichia coli at 100 uM by saturation transfer difference NMR spectroscopy
Target sequence in this assay (P04054 23-148 limits assumed): as above

Sus scrofa = species: Sus scrofa; assay: Binding affinity to pig PLA2 at 100 uM by saturation transfer difference NMR spectroscopy
Method in brief: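 STD NMR at 15 °C in 20 mM bicarbonate in D2O, pH 7.5, with 100 µM ligand and 7 µM pig pancreatic PLA2. Difference of on- and off-resonance irradiation by phase cycling, coadded from 6144 scans.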

Phospholipase A2 [5] = target: T1, Phospholipase A2; assay: Binding affinity to human pancreatic recombinant 1B PLA2 expressed in Escherichia coli by resonance energy transfer assay in presence of trimethyl-ammonium-diphenylhexatriene
Method in brief: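 Aqueous-phase binding measured as bile-salt quenching of the resonance energy transfer signal from the hPLA2–trimethyl-ammonium-diphenylhexatriene complex. Kd was derived from the quenching.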
Target sequence in this assay (P04054 whole entry): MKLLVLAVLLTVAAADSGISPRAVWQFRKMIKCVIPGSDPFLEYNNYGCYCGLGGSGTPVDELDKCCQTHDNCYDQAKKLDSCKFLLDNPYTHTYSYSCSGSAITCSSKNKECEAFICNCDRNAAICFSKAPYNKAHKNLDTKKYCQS

Phospholipase A2 [6] = target: T1, Phospholipase A2
Target sequence in this assay (P04054 23-148 limits assumed): as the sequence (P04054 23-148 limits assumed) above

Row | Structure (SMILES) | Ki(app) (mole fraction) (Phospholipase A2 [1]) | Activity (Phospholipase A2 [2]) | Activity (Phospholipase A2 [3]) | Activity (Phospholipase A2 [4]) | Activity (Sus scrofa) | Kd (Phospholipase A2 [5]) | Ki(app) (mole fraction) (Phospholipase A2 [6])
1 | CC1=C\C/C=C(\C)CC/C=C(\C)CC[C@](O)(C(C)C)/C=C\1 | 0.00325 | inactive | Dose-dependent effect | – | – | – | –
2 | C[C@H](CCC(=O)NCCS(=O)(=O)O)[C@H]1CC[C@H]2[C@@H]3CC[C@@H]4C[C@H](O)CC[C@]4(C)[C@H]3C[C@H](O)[C@]12C | – | – | – | Active | – | – | –
3 | C[C@H](CCC(=O)O)[C@H]1CC[C@H]2[C@@H]3[C@H](O)C[C@@H]4C[C@H](O)CC[C@]4(C)[C@H]3CC[C@]12C | – | – | – | Active | Active | – | –
4 | C[C@H](CCC(=O)O)[C@H]1CC[C@H]2[C@@H]3[C@H](O)C[C@@H]4C[C@H](O)CC[C@]4(C)[C@H]3C[C@H](O)[C@]12C [CHOLIC ACID] | – | – | – | Active | Active | > 150 µM | –
5 | C[C@H](CCC(=O)NCCS(=O)(=O)O)[C@H]1CC[C@H]2[C@@H]3[C@@H](O)C[C@@H]4C[C@H](O)CC[C@]4(C)[C@H]3CC[C@]12C [TAURURSODIOL] | 0.000306 | – | Dose-dependent effect | – | – | 10 µM | 0.005
